According to PubChem BioAssay:
Active and inactive are the calls of the source.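 Rule for the calls, unless noted: active = current rise at least 3 SD above the untreated control mean in each of two repeat wells; inactive = the rest.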

How the values were obtained:
[1] = nonspecific flux increase, KCNQ1-free cells – parental CHO cells, counter-screen for KCNQ1 potentiator project (AID 493006;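 active = duplicate-averaged activation above buffer control mean plus 5 SD of those controls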;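 for activation: fluorescence ratio of max minus min over baseline after K+ and Tl+ depolarization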); settings: parental CHO-K1 cells, FluxOR thallium flux, at 10 µM; hits give high values
Outline: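 Assay system: parental CHO-K1 cells lacking KCNQ1, loaded with FluxOR thallium dye; timing: dye 90 min RT, compound 20 min RT; signal: kinetic thallium-flux fluorescence; repeats: duplicate wells per compound, percent values averaged; benchmarks: buffer and R-L3 controls; reagent: Potassium/thallium depolarization pulse; read-out: fluorescence change ratio scaled 0% buffer, 100% R-L3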

[2] = biological target: Potassium voltage-gated channel subfamily KQT member 1 (Homo sapiens) (UniProt P51787); assay: enhancement of KCNQ1 channel thallium flux – FluxOR thallium flux, CHO cells, duplicates, confirmation (AID 493007;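 active = potentiation averaged over duplicate wells exceeding buffer-only control mean by more than 3 SD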;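 for outcome: cells depolarized by a potassium plus thallium sulfate stimulus after compound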); settings: KCNQ1 cell line, FluxOR thallium flux fluorescence, at 10 µM; hits give high values, % of reference activator effect, buffer zero
Outline: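 material = CHO cells stably expressing the KCNQ1 potassium channel | repeats = duplicate wells per compound | measure = percent activation between buffer and R-L3 responses | signal = FluxOR thallium-flux fluorescence, kinetic read | schedule = FluxOR dye loading 90 min, compound exposure 20 min, room temperature | control set = buffer and R-L3 controls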

[3] = biological target: Potassium voltage-gated channel subfamily KQT member 2 (Rattus norvegicus) (UniProt O88943); assay: KCNQ2 thallium flux enhancement – KCNQ2-CHO-K1 cells, selectivity assay for KCNQ1 potentiator project (AID 493009;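 active = mean duplicate potentiation above the buffer control mean plus 5 SD of buffer wells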;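 note: assay conditions were tuned for KCNQ1 rather than KCNQ2 modulators; signal is max minus min fluorescence divided by baseline after thallium stimulus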); settings: FluxOR thallium flux fluorescence, at 10 µM; hits give high values, scaled: buffer 0, activator control 100
[4] = biological target: Potassium voltage-gated channel subfamily KQT member 1 (Homo sapiens) (UniProt P51787); assay: KCNQ1 activators by electrophysiology – IonWorks patch clamp, KCNQ1-CHO cells, orthogonal assay for KCNQ1 potentiator project, confirmation (AID 493184); settings: automated patch clamp current, at 10 µM; hits give high values
Outline: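 Assay system – CHO cells carrying KCNQ1 · Medium – pH 7.4 external bath · Probe or stimulus – depolarizing pulse to +40 mV from -90 mV · Compound dosing – one dose, 10 µM final · Measured by – automated perforated-patch electrophysiology · Measure – % potentiation of steady-state current relative to pre-compound · Repeats – two replicates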

Chain of Potassium voltage-gated channel subfamily KQT member 1 (Homo sapiens) (P51787 whole entry, looked up): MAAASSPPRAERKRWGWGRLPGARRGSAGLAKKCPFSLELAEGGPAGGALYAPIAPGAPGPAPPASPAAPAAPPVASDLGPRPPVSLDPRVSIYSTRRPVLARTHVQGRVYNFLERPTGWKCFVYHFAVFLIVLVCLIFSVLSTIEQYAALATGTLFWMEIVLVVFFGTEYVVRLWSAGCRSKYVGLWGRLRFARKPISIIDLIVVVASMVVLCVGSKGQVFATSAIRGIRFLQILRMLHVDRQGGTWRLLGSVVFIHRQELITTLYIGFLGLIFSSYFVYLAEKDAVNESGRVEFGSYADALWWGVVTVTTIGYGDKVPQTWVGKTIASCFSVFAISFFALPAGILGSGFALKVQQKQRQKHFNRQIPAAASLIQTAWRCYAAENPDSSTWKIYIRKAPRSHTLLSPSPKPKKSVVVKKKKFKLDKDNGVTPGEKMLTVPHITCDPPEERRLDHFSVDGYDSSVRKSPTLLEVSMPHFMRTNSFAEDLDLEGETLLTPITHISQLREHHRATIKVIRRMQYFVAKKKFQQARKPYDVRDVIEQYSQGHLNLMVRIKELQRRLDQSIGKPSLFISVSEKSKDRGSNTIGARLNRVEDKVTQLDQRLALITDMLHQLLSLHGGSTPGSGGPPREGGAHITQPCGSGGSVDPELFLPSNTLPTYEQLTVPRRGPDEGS
Chain of Potassium voltage-gated channel subfamily KQT member 2 (Rattus norvegicus) (O88943 whole entry, looked up): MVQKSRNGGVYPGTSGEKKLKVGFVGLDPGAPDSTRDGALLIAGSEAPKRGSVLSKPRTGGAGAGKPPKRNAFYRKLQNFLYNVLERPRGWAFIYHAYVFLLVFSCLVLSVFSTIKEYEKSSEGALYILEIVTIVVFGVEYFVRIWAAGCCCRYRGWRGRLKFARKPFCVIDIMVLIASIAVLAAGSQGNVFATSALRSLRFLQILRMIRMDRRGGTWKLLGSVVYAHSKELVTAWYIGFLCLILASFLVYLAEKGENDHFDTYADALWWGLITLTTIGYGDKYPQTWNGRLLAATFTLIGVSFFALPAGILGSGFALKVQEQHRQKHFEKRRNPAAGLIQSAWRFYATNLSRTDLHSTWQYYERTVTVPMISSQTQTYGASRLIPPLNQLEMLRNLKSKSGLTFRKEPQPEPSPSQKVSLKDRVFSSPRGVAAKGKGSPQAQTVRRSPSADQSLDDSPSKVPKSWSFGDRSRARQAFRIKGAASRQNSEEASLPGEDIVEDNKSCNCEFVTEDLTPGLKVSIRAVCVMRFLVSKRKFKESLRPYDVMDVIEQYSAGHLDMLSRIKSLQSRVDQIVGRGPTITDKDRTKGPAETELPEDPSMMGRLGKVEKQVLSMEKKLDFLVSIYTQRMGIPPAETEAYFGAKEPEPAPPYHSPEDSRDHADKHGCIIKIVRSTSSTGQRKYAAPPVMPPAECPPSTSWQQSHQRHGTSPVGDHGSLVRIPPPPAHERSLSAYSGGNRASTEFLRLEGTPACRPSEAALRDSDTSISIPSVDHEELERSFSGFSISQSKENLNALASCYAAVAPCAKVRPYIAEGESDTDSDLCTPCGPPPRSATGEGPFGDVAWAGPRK

Compound | activation [1] | potentiation [2] | potentiation [3] | outcome [4] | outcome [1] | outcome [2] | outcome [3]
O=c1c2ccccc2sn1-c1ccccc1 | 180% (active) | 59% (active) | 148% (active) | inactive |  |  | 
CCOc1cc(CNc2ncnc3nc[nH]c23)ccc1OC |  |  |  | inactive | inactive | inactive | inactive
O=C(COc1ccccc1F)Nc1c2c(nn1-c1ccccc1)CS(=O)(=O)C2 |  |  |  | inactive | inactive | inactive | inactive
c1ccc2[nH]c(-c3ccc4c(c3)OCO4)nc2c1 |  |  |  | inactive | inactive | inactive | inactive
Cc1ccc2nc(NC(=O)c3ccc(Br)o3)sc2c1 |  |  |  | inactive | inactive | inactive | inactive
CC(Oc1ccccc1F)C(=O)/C=C/N(C)C (centres undefined) |  |  |  | inactive | inactive | inactive | inactive
CCc1ccc(-c2c(C)sc(NC(C)=O)c2C(N)=O)cc1 |  |  |  | inactive | inactive | inactive | inactive
O=C1CN(S(=O)(=O)c2ccccc2)CC(=O)N1CCc1ccccc1 |  |  |  | inactive | inactive | inactive | inactive
O=C1C(C2=C(O)c3ccccc3C2=O)=Nc2ccccc21 | 225% (active) | 61% (active) | 238% (active) | inactive |  |  | 
CCOC(=O)c1[nH]c(C=O)c(C(=O)OCC)c1C |  |  |  | inactive | inactive | inactive | inactive
CN(C)c1oc(-c2ccc(OCc3ccc(Cl)cc3)cc2)nc1C#N |  |  |  | inactive | inactive | inactive | inactive
CC1CCN(C(=S)NC(=O)c2cccs2)CC1 | 143% (active) | 28.5% (active) | 186% (active) | inactive |  |  | 
CCOC(=O)c1cnc2c(C(=O)OC)cccc2c1NCCN1CCOCC1 |  |  |  | inactive | inactive | inactive | inactive
O=C(N/N=C1/C(=O)c2cccc3cccc1c23)c1ccc(Cl)cc1 | 145% (active) | 83.5% (active) |  | inactive |  |  | inactive
COc1ccc(C(=O)CC(=O)C(=O)Nc2ccccc2C(F)(F)F)cc1 |  | 38.5% (active) | 147% (active) | inactive | inactive |  | 
O=C(Oc1c(-c2ccco2)oc2ccccc2c1=O)c1cccnc1 |  | 39.5% (active) | 187% (active) | inactive | inactive |  | 
COc1ccc(NC(=O)Cc2nnc(SCC(=O)c3ccc(F)cc3)n2C)cc1 |  |  |  | inactive | inactive | inactive | inactive
Cc1cc(C)cc(OCC(O)Cn2nc(C)cc2C)c1 (centres undefined) |  |  |  | inactive | inactive | inactive | inactive
Cc1cc(C(=O)N2CCCC(N3CCN(c4cccc(Cl)c4)CC3)C2)n(C)n1 (centres undefined) |  |  |  | inactive | inactive | inactive | inactive
COCCn1c(=S)[nH]c2sc3c(c2c1=O)CCC(C)C3 (centres undefined) | 541% (active) | 191% (active) | 514% (active) | inactive |  |  | 
COc1cccc(C(=O)NNC(=O)C(=O)Nc2cccc3ccccc23)c1 | 218% (active) | 51.5% (active) | 228% (active) | inactive |  |  | 
NC(=O)c1ccccc1NC(=O)N1CCOCC1 |  |  |  | inactive | inactive | inactive | inactive

Compound | activation [1] | potentiation [2] | potentiation [3] | outcome [4] | outcome [1] | outcome [2] | outcome [3]
COC(=O)c1ccc(/C=C/c2ccc3cccc(OC)c3n2)cc1 |  |  |  | inactive | inactive | inactive | inactive
COC(=O)c1c(NC(=S)Nc2ccc(F)cc2[N+](=O)[O-])sc2c1CCCCC2 | 160% (active) | 32.5% (active) | 180% (active) | inactive |  |  | 
COC(=O)c1sc(NC(=S)NC(=O)c2ccccc2C)nc1C | 187% (active) | 50% (active) | 204% (active) | inactive |  |  | 
C/C(Cl)=C\Cn1c(O)c(N=NC(N)=S)c2cc(Br)ccc21 |  | 70.5% (active) |  | inactive | inactive |  | inactive
CC(NC(=O)CS(=O)(=O)c1ccccc1)c1ccccc1 (centres undefined) |  |  |  | inactive | inactive | inactive | inactive
O=C(NC(=S)N1CCc2ccccc21)c1ccc(Br)o1 | 400% (active) | 124% (active) | 440% (active) | inactive |  |  | 
Cc1ccc(C(=O)Nc2nnn(C)n2)cc1 |  |  |  | inactive | inactive | inactive | inactive
CCOC(=O)c1ccccc1NC(=O)CSc1nc2ccccc2n1CC(=O)N1CCCC1 |  |  |  | inactive | inactive | inactive | inactive
NNC(=O)c1sccc1OCc1ccc(Cl)cc1Cl |  |  |  | inactive | inactive | inactive | inactive
CCOC(=O)c1sc(NC(=S)NC(=O)c2ccc(OC)cc2)nc1C |  |  |  | inactive | inactive | inactive | inactive
CCOC(=O)c1sc(NN=C(C(=O)OC)C(=O)OC)c(C(=O)OCC)c1C | 185% (active) | 74.5% (active) | 208% (active) | inactive |  |  | 
CCS(=O)(=O)Nc1ccc(C(=O)CC2(O)C(=O)Nc3ccccc32)cc1 (centres undefined) |  |  |  | inactive | inactive | inactive | inactive
CCOc1ccc2nc(N3C(=O)/C(=C/c4ccc(Cl)cc4)NC3=S)sc2c1 | 283% (active) | 143% (active) | 416% (active) | inactive |  |  | 
CCCN(CCC)C(=S)NC(=O)c1ccc(Cl)cc1Cl | 470% (active) | 204% (active) | 448% (active) | inactive |  |  | 
Cn1nc(SCC(=O)O)sc1=S |  |  |  | inactive | inactive | inactive | inactive
COc1ccc(C(=O)CC(=O)C(=O)Nc2ccccc2Cl)cc1 | 139% (active) | 25% (active) |  | inactive |  |  | inactive
COc1ccccc1CNC(=O)c1oc2ccc(S(=O)(=O)N3CCOCC3)cc2c1C |  |  |  | inactive | inactive | inactive | inactive
CCCCn1c(SCC(N)=O)nc2ccc(N3CCOCC3)cc2c1=O |  |  |  | inactive | inactive | inactive | inactive
COc1ccc(OC)c(-c2cc(C(=O)N3CCN(c4ccccc4)CC3)no2)c1 |  |  |  | inactive | inactive | inactive | inactive
S=c1[nH]cnc2sc(-c3ccccc3)cc12 | 520% (active) | 274% (active) | 586% (active) | inactive |  |  | 
COCCN(Cc1cc2cc3c(cc2nc1Cl)OCO3)C(=O)c1ccc(C)cc1 |  |  |  | inactive | inactive | inactive | inactive
COc1ccc(NC(=O)/C(=C/c2ccc(OC(C)=O)c(OC)c2)NC(C)=O)cc1 |  |  |  | inactive | inactive | inactive | inactive

Compound | activation [1] | potentiation [2] | potentiation [3] | outcome [4] | outcome [1] | outcome [2] | outcome [3]
CCOC(=O)c1cnc(SCC(=O)Nc2nc(C)c(C)s2)nc1N |  |  |  | inactive | inactive | inactive | inactive
O=C(NCCCn1ccnc1)c1cc(C2CC2)on1 |  |  |  | inactive | inactive | inactive | inactive
CCOC(=O)NC(=S)Nc1ccc(C(C)(C)C)cc1 |  | 20% (active) |  | inactive | inactive |  | inactive
N#Cc1ccc(-c2nc3cc(Cl)ccc3c(=O)n2O)cc1 | 189% (active) | 29.5% (active) | 176% (active) | inactive |  |  | 
O=C(NC(=S)Nc1nc(-c2ccccc2)cs1)c1ccco1 |  | 48.5% (active) |  | inactive | inactive |  | inactive
COc1ccc(-c2oc3ccccc3c(=O)c2OC(C)=O)cc1 | 144% (active) |  | 161% (active) | inactive |  | inactive | 
Cc1sc(NC(=O)c2ccccc2)c(C(c2ccc(Cl)cc2)N2CCN(CCO)CC2)c1C (centres undefined) |  |  |  | inactive | inactive | inactive | inactive
OCCN1CCN(c2ncnc3c2sc2nc(N4CCOCC4)c4c(c23)CCC4)CC1 |  | 19% (active) |  | inactive | inactive |  | inactive
CNC(C)C#Cc1ccc2sc3cccc(OC)c3c(=O)c2c1 (centres undefined) |  |  |  | inactive | inactive | inactive | inactive
CSc1nnc(-c2ccccc2)o1 |  |  |  | inactive | inactive | inactive | inactive
C=CCN(CC=C)C(=S)NC(=O)c1ccc(OC)cc1 | 187% (active) | 43.5% (active) | 162% (active) | inactive |  |  | 
Cc1ccc(N=Nc2ccc(O)c3ncccc23)cc1 | 185% (active) | 52.5% (active) | 229% (active) | inactive |  |  | 
CC(C)(C)C(=O)NC1CC2CCCC(C1)N2C(=O)Nc1ccccc1 (centres undefined) |  |  |  | inactive | inactive | inactive | inactive
C=CCn1c(=S)[nH]c2nc3c(cc2c1=O)CCCC3 |  | 34% (active) | 152% (active) | inactive | inactive |  | 
COc1cccc(C=NCC(C)N=Cc2cccc(OC)c2O)c1O (centres undefined) |  |  |  | inactive | inactive | inactive | inactive
O=c1c2cc(Cl)ccc2nc(-c2ccccc2)n1O | 298% (active) | 82.5% (active) | 269% (active) | inactive |  |  | 
Cc1ccc(/C=N/Nc2nc(C(C)(C)C)cs2)o1 |  |  |  | inactive | inactive | inactive | inactive
Cc1ccc(C)c(NC(=S)N/N=C2/CCCCc3ccccc32)c1 | 140% (active) | 37% (active) | 164% (active) | inactive |  |  | 
O=C1CCC(C(=O)N2CCSCC2)CN1Cc1cccc(C(F)(F)F)c1 (centres undefined) |  |  |  | inactive | inactive | inactive | inactive
CCCNC(=O)C(=O)N/N=C/c1cccs1 |  | 24.5% (active) |  | inactive | inactive |  | inactive
COC(=O)c1ccsc1NC(=O)CN1CCN(Cc2ccc3c(c2)OCO3)CC1 |  |  |  | inactive | inactive | inactive | inactive
S=c1nc[nH]c2c1sc1nc(-c3ccccc3)c3c(c12)CCCC3 | 456% (active) | 328% (active) | 499% (active) | inactive |  |  | 
